Assay results: ChEMBL document CHEMBL1128341, “(+)-cis-4,5,7a,8,9,10,11,11a-octahydro-7H-10-methylindolo[1,7- bc][2,6]-naphthyridine: a 5-HT2C/2B receptor antagonist with low 5-HT2A receptor affinity” (1995)

What was measured:
[1] = biological target: T1, Alpha-2A adrenergic receptor (Bos taurus) (UniProt Q28838)
T1 sequence (whole entry): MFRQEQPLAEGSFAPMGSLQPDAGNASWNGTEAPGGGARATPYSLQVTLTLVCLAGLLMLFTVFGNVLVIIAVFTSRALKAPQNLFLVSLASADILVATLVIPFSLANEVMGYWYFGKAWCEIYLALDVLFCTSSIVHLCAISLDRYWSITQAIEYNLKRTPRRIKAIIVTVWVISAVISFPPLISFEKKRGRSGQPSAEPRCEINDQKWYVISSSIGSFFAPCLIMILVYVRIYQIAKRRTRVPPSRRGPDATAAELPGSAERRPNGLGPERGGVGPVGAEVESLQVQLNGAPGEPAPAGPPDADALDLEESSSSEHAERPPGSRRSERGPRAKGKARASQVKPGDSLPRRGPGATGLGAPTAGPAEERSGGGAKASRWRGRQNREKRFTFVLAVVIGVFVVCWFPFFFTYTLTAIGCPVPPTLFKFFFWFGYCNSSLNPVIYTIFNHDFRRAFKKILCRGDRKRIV

[2] = biological target: T2, Alpha-1A adrenergic receptor (Bos taurus) (UniProt P18130)
T2 sequence (whole entry): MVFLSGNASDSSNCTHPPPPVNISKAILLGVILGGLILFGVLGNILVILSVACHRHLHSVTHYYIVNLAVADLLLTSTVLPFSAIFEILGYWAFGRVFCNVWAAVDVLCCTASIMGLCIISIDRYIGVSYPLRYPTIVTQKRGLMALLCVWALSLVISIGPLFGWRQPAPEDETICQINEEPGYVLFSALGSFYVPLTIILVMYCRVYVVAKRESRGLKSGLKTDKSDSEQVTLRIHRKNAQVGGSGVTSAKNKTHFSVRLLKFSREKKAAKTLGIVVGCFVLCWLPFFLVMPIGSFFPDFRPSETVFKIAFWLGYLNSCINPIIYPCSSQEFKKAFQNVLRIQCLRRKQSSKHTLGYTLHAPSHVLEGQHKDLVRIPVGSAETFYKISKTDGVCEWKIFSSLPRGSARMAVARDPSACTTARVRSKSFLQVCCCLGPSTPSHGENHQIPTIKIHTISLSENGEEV

[3] = biological target: D(2) dopamine receptor (Bos taurus) (UniProt P20288); conditions: Striatum
Chain of D(2) dopamine receptor (Bos taurus) (P20288 whole entry): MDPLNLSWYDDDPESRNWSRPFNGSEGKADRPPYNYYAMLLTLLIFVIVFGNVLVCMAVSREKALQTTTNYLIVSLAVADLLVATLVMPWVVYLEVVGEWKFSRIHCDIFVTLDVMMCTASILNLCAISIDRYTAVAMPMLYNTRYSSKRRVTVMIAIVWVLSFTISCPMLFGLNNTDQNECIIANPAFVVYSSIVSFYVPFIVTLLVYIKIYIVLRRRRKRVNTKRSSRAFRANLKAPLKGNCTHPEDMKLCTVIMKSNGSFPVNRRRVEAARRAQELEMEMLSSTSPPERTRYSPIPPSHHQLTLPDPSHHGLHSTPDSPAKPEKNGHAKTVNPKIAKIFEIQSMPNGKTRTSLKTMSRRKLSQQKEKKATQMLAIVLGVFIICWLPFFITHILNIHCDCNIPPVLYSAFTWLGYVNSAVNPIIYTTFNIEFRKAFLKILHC

[4] = biological target: T3, 5-hydroxytryptamine receptor 2C (Homo sapiens) (UniProt P28335)
T3 sequence (whole entry): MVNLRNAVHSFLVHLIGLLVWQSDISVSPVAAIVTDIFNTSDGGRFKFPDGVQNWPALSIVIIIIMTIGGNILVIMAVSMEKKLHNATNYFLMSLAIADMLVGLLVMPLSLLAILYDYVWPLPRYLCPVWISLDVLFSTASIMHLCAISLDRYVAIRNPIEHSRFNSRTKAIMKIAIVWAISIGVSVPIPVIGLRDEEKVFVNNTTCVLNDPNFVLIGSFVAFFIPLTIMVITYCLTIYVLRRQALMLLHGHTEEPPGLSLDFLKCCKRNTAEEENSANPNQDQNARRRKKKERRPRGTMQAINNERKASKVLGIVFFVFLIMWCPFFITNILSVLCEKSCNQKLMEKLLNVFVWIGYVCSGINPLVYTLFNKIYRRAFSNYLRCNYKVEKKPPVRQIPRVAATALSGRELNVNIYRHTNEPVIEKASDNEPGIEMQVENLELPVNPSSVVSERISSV

[5] = biological target: Serotonin 3 receptor (5HT3) (Mus musculus) (UniProt Q9JHJ5+P23979); conditions: Cortex
Chain of Serotonin 3 receptor (5HT3) (Mus musculus) (P23979 whole entry, looked up): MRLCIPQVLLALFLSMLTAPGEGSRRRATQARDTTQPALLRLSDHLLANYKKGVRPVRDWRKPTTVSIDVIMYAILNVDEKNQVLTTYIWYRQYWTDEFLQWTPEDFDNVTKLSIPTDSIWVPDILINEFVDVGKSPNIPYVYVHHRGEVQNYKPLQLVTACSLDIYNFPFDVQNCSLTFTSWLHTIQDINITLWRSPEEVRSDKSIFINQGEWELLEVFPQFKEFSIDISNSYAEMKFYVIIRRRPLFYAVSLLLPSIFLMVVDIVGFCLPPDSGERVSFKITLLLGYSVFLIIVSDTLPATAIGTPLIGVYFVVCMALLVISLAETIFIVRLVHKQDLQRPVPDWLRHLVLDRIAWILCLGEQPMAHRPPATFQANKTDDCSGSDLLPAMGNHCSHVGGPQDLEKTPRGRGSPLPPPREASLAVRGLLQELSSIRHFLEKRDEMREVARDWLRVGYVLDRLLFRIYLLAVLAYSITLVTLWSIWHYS
Chain of Serotonin 3 receptor (5HT3) (Mus musculus) (Q9JHJ5 whole entry, looked up): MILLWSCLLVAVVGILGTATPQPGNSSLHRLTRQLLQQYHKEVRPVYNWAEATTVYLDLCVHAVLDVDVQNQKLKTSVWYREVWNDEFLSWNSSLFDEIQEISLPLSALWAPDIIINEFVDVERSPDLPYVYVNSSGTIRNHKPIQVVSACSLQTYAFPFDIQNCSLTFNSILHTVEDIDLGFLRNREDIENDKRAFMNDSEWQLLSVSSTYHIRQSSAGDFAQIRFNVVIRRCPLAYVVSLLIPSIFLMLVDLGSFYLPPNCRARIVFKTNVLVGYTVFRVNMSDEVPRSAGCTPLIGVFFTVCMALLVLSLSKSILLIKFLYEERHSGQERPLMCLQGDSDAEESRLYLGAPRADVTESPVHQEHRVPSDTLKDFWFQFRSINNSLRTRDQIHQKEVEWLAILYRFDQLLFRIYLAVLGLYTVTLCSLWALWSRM

[6] = biological target: T4, 5-hydroxytryptamine receptor 1A (Homo sapiens) (UniProt P08908); conditions: Sus scrofa; Frontal cortex; Membrane
T4 sequence (whole entry): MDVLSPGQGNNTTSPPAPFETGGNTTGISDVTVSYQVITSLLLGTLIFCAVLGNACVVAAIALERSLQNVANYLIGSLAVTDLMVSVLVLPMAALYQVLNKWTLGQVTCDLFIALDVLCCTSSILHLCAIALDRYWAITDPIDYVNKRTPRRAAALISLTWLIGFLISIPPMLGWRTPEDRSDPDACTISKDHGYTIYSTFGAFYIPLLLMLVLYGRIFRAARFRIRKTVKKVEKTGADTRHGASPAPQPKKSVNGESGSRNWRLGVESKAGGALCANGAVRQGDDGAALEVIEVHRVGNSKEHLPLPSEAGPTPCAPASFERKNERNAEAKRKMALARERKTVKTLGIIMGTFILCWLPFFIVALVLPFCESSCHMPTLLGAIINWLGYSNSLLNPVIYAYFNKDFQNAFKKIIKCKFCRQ

[7] = biological target: 5-hydroxytryptamine receptor 2A (Rattus norvegicus) (UniProt P14842); conditions: N1E-115
Chain of 5-hydroxytryptamine receptor 2A (Rattus norvegicus) (P14842 whole entry): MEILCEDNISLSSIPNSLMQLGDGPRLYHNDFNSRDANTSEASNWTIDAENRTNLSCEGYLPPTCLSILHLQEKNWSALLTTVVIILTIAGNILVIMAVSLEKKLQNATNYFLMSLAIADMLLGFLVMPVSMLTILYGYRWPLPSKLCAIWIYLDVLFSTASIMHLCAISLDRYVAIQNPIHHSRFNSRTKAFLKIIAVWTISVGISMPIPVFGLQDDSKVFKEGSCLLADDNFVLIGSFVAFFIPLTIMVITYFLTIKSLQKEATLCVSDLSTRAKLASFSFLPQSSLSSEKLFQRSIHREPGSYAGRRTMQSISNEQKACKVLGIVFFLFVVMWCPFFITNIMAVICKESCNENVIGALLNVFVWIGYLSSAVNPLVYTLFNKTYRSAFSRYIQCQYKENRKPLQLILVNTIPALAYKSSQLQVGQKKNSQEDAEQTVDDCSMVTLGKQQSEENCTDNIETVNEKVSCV

[8] = biological target: D(1A) dopamine receptor (Bos taurus) (UniProt Q95136); conditions: Striatum
Chain of D(1A) dopamine receptor (Bos taurus) (Q95136 whole entry): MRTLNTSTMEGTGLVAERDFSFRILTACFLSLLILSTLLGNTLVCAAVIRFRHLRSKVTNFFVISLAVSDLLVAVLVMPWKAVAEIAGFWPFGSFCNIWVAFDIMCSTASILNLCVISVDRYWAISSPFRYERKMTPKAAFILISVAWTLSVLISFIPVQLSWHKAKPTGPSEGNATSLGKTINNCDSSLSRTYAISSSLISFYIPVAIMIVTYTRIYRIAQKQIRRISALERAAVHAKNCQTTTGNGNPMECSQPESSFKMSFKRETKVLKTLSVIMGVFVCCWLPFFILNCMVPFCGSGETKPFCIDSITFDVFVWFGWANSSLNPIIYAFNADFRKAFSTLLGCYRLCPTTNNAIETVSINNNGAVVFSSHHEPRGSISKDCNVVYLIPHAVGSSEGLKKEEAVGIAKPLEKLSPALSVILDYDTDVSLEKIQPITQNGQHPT

[9] = biological target: 5-hydroxytryptamine receptor 1B (Rattus norvegicus) (UniProt P28564)
Chain of 5-hydroxytryptamine receptor 1B (Rattus norvegicus) (P28564 whole entry): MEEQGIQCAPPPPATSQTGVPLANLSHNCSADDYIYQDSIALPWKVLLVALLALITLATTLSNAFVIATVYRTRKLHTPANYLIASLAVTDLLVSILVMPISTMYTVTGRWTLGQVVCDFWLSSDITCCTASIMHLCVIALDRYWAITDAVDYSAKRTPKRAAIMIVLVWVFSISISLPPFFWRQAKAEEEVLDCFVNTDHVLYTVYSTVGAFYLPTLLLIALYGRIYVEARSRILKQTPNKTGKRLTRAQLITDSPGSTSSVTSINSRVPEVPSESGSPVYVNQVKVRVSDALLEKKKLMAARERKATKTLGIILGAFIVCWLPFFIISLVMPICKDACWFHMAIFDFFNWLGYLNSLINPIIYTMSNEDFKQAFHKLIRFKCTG

[10] = test system: Rattus norvegicus; experiment: Inhibition of ACTH response to MK-212 by the compound (0.1 mg/Kg) in rats; type: functional
Procedure, shortened: (§1)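 Male Sprague-Dawley rats (200–250 g) received compound (0, 0.1 or 1 mg/kg sc) 20 min before MK-212 sc or solvent. Rats were decapitated 30 min after MK-212, and trunk blood plasma was taken. Rat ACTH was measured by radioimmunoassay (ng/mL), as means ± SEM of eight experiments.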

[11] = test system: Rattus norvegicus; experiment: Inhibition of ACTH response to MK-212 by the compound (1 mg/Kg) in rats with solvent; type: functional
Procedure, shortened: as §1

[12] = test system: Rattus norvegicus; experiment: Inhibition of ACTH response to MK-212 by the compound (1 mg/Kg) in rats; type: functional
Procedure, shortened: as §1

Row | SMILES | pKD [1] | pKD [2] | pKD [3] | pKD [4] | pKD [5] | pKD [6] | pKD [7] | pKD [8] | pKD [9] | Inhibition [10] | Inhibition [11] | Inhibition [12]
1 | CN1CC[C@@H]2CN3CCc4cccc(c43)[C@@H]2C1 (stereo in doubt; 8) [listing 1 of 2 here] | 6.5 | 5.6 | < 5 | 7.8 | 4.7 | 6.1 | 6.2 | < 5 | 4.6 |  |  | 
2 | CN1CC[C@@H]2CN3CCc4cccc(c43)[C@@H]2C1 (stereo in doubt; 8) [listing 2 of 2 here] |  |  |  |  |  |  |  |  |  | 165.8 ng/mL | 38.5 ng/mL | 95.1 ng/mL
3 | CN1CC[C@@H]2CN3CCc4cccc(c43)[C@@H]2C1 (stereo in doubt; 9) | 6 | 6 | < 5 |  |  | < 5 |  | < 5 |  |  |  | 
4 | Cc1nc2sccn2c(=O)c1CCN1CCC(=C(c2ccc(F)cc2)c2ccc(F)cc2)CC1 [RITANSERIN] |  |  |  |  |  |  |  |  |  | 204.3 ng/mL | 37.2 ng/mL | 95.4 ng/mL
